# Bioassay records as filed in PubChem BioAssay.
# Sampled rows, rich in hits. Any-hit rate of the full collection: about 1.6%.
# DNA FID counter: compounds displacing fluorescent DNA intercalator, primary screen, artefact control for HCV NS3 helicase inhibitor project, biochemical, FID fluorescence. DNA fluorescent intercalator displacement. inhibition, % at 7.9 µM. 290,000 compounds, 0.17% hits; in the data active means inhibition above about 37%;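 further: 0% = vehicle and 100% = reference compound; higher means more ethidium bromide displaced from hairpin DNA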
# RAD52 inh: RAD52 DNA annealing inhibitors, primary screen, biochemical, FRET, single point, set 2. recombinant RAD52 DNA annealing, FRET fluorescence. inhibition, % at 18.7 µM. 360,000 compounds, 0.46% hits. AID 651710, 2012;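 active means every replicate showing at least 50% inhibition; inconclusive means mean inhibition at least 50% but not in every replicate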
# UBC13 inh: UBC13 polyubiquitin chain formation inhibitors, primary screen, biochemical, TR-FRET, uHTS; Ubiquitin-conjugating enzyme E2 N (Homo sapiens), P61088; inhibition, % at 20 µM; 330,000 compounds, 0.47% hits; in the data active means inhibition above about 45%, passing the limit was not always enough; inconclusive means no clear call, values can overlap the other calls
# Target sequence (P61088 whole entry, looked up): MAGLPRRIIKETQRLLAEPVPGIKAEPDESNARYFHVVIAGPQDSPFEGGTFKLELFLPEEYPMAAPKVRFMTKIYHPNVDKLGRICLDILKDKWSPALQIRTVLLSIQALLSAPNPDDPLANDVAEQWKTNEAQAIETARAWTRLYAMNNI
# Neddylation inh: inhibitors of cullin neddylation, primary screen, biochemical, TR-FRET, uHTS, NAE and Ubc12; calls only at 25 µM; NEDD8-conjugating enzyme Ubc12 (Homo sapiens) + NEDD8-activating enzyme E1 regulatory …; 360,000 compounds, 0.58% hits; AID 651699, 2012; in the data active means inhibition above about 36%
# Apaf-1 inh: inhibitors of human Apaf-1 apoptosome, primary screen, biochemical, DEVD-Rh110 fluorescence, uHTS; Apoptotic protease-activating factor 1 (Homo sapiens), O14727; reconstituted apoptosome caspase-3 activity; inhibition, % at 20 µM; 330,000 compounds, 0.71% hits; active means inhibition of at least 40% at 20 µM;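 further: plate controls were DMSO wells for no effect and DEVD-CHO caspase inhibitor wells for full effect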
#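 Assay system: Apoptosome proteins | Medium: pH 7.5 Hepes buffer with CHAPS, BSA, DTT | Also added: Cytochrome c and DEVD-Rh110 substrate | Times: 30 min plus 50 min, RT | Detection: Rhodamine 110 fluorescence at Ex 480/Em 540 nm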
# RAD54 inh: inhibitors of human RAD54 branch migration, primary screen, biochemical, fluorescence, single point. DNA repair and recombination protein RAD54-like (Homo sapiens), Q92698. RAD54 Holliday junction branch migration, FAM/BHQ fluorescence. inhibition, % at 10.4 µM. 360,000 compounds, 0.14% hits. AID 602329, 2012;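 active means mean normalized replicate activity at least 40 and at least half of replicates scoring 40 or more; inconclusive means only one of the two criteria met; inactive means mean below 40 and under half of replicates reaching 40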;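 further: 0% = median of neutral control wells and 100% = median of positive control wells; inhibitors cause a drop in the FAM fluorescence signal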
# Apaf-1 inh conf: Apaf-1 inhibitors, single-dose retest, confirmation, biochemical, fluorescence, DEVD-Rh110, 20 µM; shares compounds with Apaf-1 inh; reconstituted apoptosome, caspase-3 DEVD-Rh110 fluorescence; AID 504614, 2011; 1,800 compounds, 25% hits; inhibition, % at 20 µM;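 active means mean inhibition of at least 40% at 20 µM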;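 further: plate controls were DMSO wells for no effect and DEVD-CHO caspase inhibitor control wells for full effect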
# Rh110 quench: Rh110 fluorescence interference by putative Apaf-1 inhibitors, confirmation, artefact control for Apaf-1 inhibitor project, biochemical, 20 µM | AID 504615, 2011 | 1,800 tested, under 10 active | shares compounds with Apaf-1 inh | quenched caspase reaction | activation (fluorescence interference), % at 20 µM;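 active means signal rise of 40% or more at 20 µM, treated as a fluorescence artifact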
# Apaf1 inh interf: fluorescence interference of Apaf-1 inhibitor hits, dose response, artefact control for Apaf-1 inhibitor project | fluorescence interference counterscreen, Apaf-1 assay format | IC50, µM | 460 tested, under 10 active | shares compounds with Apaf-1 inh; call rule not given here
# An asterisk follows results filed as active; i = inactive; ? = inconclusive; . = no result given; ! = repeats disagree.
SMILES,DNA FID counter,RAD52 inh,UBC13 inh,Neddylation inh,Apaf-1 inh,RAD54 inh,Apaf-1 inh conf,Rh110 quench,others
C[C@H]1CN([C@@H](C)CO)C(=O)CCCn2cc(nn2)CO[C@H]1CN(C)Cc1ccccc1C(=O)O,.,-14,.,.,.,7,.,.,
CN1c2ccc(-c3ccccc3)cc2[C@@H]2[C@@H](CCN2C(=O)c2ccccc2)[C@@H]1CO,.,12,.,.,.,5,.,.,
CCOC(=O)c1ccc2ncc(C(=O)OCC)c(Nc3ccc(N4CCOCC4)cc3)c2c1,-2,-3,-7,i,37,.,.,.,
Cc1cc(N)n(-c2ccc(C)c(C)c2)n1,-9,-7,-1,i,-10,.,.,.,
CO[C@@H]1CN(C)C(=O)c2cc(NS(=O)(=O)c3ccccc3C)ccc2OC[C@@H](C)N(S(C)(=O)=O)C[C@H]1C,.,9,.,.,.,-8,.,.,
CCN(CC(=O)Nc1cc(S(=O)(=O)N2CCOCC2)ccc1Cl)Cc1ccccc1,.,-1,17,i,42*,-11,29,9,
C[C@H]1CN([C@@H](C)CO)C(=O)Cc2cc(NC(=O)Nc3cccc4ccccc34)ccc2O[C@@H]1CN(C)Cc1ccc2c(c1)OCO2,.,27,.,.,.,11,.,.,
CCC(=O)N1[C@@H](CO)[C@@H]2c3ccccc3N(C(=O)Nc3cccc(Cl)c3)C[C@@H]21,.,-1,.,.,.,11,.,.,
CCOC(=O)c1cnc2ccccc2c1NCCO,1,.,2,i,-15,16,.,.,
CCOC(=O)C1CCCN(C2=C(NS(=O)(=O)c3ccc(Br)cc3)C(=O)c3ccccc3C2=O)C1 (stereo not given),-3,7,-84,i,67*,1,48*,21,
O=[N+]([O-])c1cc([N+](=O)[O-])c2nonc2c1Nc1ccc(O)cc1,2,-16,-182,i,74*,-8,13,-2,
CO[C@H](CN(C)S(=O)(=O)c1ccc(F)cc1)[C@H](C)CN([C@H](C)CO)S(=O)(=O)c1cccc(Cl)c1,.,-3,.,.,.,-2,.,.,
CC1=NN(c2ccc(C)c(C)c2)C(=O)/C1=C/c1ccc2c(c1)n(C)c(=O)n2C,-5,.,-26,i,94*,.,13,5,
Cc1ccc(S(=O)(=O)N(C)C[C@H]2Oc3ncc(-c4ccncc4)cc3C(=O)N([C@@H](C)CO)C[C@@H]2C)cc1,.,5,.,.,.,1,.,.,
NNC(=O)c1ccc2[nH]c3c(c2c1)CCCC3,-6,-1,-6,i,-6,.,.,.,
CCOC(=O)C1CCCN(C(=O)c2cccc(S(=O)(=O)N(C)c3c(C)n(C)n(-c4ccccc4)c3=O)c2)C1 (stereo not given),-31,13,26,i,49*,-1,33,7,
COc1ccc(C2CC(=O)N3CN(c4ccc(C)c(Cl)c4)CSC3=C2C#N)cc1 (stereo not given),-33,-11,-17,i,47*,5,8,0,
O=C(N[C@H]1CC[C@@H](CCNS(=O)(=O)c2ccc(F)cc2)O[C@H]1CO)c1cccc(F)c1,.,-4,.,.,.,5,.,.,
CCCCCCSc1cc(-c2nc3ccc(C)cn3c2NCCCC)ccc1OC,.,-10,33,.,46*,-11,21,19,
O=C(Cc1cc(=O)[nH][nH]1)N/N=C/c1c(Cl)cccc1Cl,-16,-20,4,i,64*!,.,5,-2,
O=C1Nc2cc(Cl)c(Cl)cc2N(O)N1c1cccc(Cl)c1,-3,.,2,i,44*,.,13,-2,
Cc1cnc(NC(=O)CSc2ncc(-c3ccccc3)n2Cc2ccco2)s1,-8,.,1,i,42*,8,21,11,
